According to ChEMBL document CHEMBL1125680, “Quinazolinone cholecystokinin-B receptor ligands” (J Med Chem, 1991):

target: T1, Cholecystokinin receptor type A (Rattus norvegicus) (UniProt P30551); test: Inhibition of [3H]-labeled L-364,718 binding to Cholecystokinin type A receptor in rat pancreas; settings: concentration not given here
T1 sequence (whole entry): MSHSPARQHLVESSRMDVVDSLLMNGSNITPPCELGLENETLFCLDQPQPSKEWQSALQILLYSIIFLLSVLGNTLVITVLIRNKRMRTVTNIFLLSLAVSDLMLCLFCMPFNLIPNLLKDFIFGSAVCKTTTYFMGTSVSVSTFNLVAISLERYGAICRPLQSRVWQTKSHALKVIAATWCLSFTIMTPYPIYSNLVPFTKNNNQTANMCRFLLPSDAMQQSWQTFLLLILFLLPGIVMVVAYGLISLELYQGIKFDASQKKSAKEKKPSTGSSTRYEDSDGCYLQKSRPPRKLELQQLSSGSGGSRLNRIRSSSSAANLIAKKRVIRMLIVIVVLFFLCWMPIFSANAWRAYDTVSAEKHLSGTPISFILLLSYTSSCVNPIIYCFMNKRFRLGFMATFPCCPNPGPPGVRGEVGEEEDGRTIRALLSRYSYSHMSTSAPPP

| SMILES | inhibition [%] |
| --- | --- |
| O=c1c2ccccc2nc(CCc2c[nH]c3ccccc23)n1-c1cccc(C(F)(F)F)c1 | 6 |
| COc1cccc(-n2c(CCc3c[nH]c4ccc(Br)cc34)nc3ccccc3c2=O)c1 | 5 |
| CC(C)Oc1cccc(-n2c(CCc3c[nH]c4ccc(Br)cc34)nc3ccccc3c2=O)c1 | -6 |
| CCc1cccc(-n2c(CCc3c[nH]c4ccc(Br)cc34)nc3ccccc3c2=O)c1 | -5 |

target: T2, Gastrin/cholecystokinin type B receptor (Mus musculus, UniProt P56481); test: Inhibition of [125I]CCK-8 sulfate binding to cholecystokinin type B receptor in mouse brain membranes.; assay type: cell membranes; settings: not given
T2 sequence (P56481 whole entry): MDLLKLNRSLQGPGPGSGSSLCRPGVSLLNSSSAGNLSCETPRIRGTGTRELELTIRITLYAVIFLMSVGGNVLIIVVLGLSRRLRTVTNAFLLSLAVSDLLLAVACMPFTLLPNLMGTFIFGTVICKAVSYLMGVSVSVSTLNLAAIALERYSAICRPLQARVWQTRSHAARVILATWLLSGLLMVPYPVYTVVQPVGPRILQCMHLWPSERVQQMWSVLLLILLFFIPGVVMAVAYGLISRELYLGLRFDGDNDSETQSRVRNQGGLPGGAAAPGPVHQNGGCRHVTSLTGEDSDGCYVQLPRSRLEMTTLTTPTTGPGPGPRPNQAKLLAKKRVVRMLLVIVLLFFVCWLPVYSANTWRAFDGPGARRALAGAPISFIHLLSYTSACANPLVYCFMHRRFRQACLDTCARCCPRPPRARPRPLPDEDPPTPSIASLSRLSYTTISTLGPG

| SMILES | IC50 [nM] |
| --- | --- |
| O=c1c2ccccc2nc(CCc2c[nH]c3ccccc23)n1-c1cccc(C(F)(F)F)c1 | 480 |
| CCCOc1cccc(-n2c(CCc3c[nH]c4ccc(Br)cc34)nc3ccccc3c2=O)c1 | 58 |
| O=c1c2ccccc2nc(CCc2c[nH]c3ccc(Br)cc23)n1-c1cccc(OC2CCCC2)c1 | 67 |

target: T3, Gastrin/cholecystokinin type B receptor (Mus musculus) (UniProt P56481); test: Inhibition of [125I]-labeled CCK-8 sulfate binding to cholecystokinin type B receptor in mouse brain membranes; assay type: cell membranes; settings: Membrane, concentration not given here
T3 sequence (whole entry): T2 sequence (P56481 whole entry)
Method in brief: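 Mouse brain membranes as the CCK-B receptor source, with 125I-labelled CCK-8 sulfate as the radioligand, following the Chang and Lotti method.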

| SMILES | inhibition [%] |
| --- | --- |
| O=c1c2ccccc2nc(CCc2c[nH]c3ccccc23)n1-c1ccccc1F | 75 |
| COc1ccccc1-n1c(CCc2c[nH]c3ccccc23)nc2ccccc2c1=O | 74 |
| O=c1c2ccccc2nc(CCc2c[nH]c3ccccc23)n1-c1ccccc1Cl | 44 |
| O=c1c2ccccc2nc(CCc2c[nH]c3ccccc23)n1-c1ccccc1C(F)(F)F | 35 |
